From PubChem
Only some compounds are listed: those with a hit (about 2.4% of all), similar ones and a draw of the others.
Neddylation inh: inhibitors of cullin neddylation, primary screen, biochemical, TR-FRET, uHTS, NAE and Ubc12; inhibition, % at 25 µM; AID 651699, 2012; hit rate 0.58% among 360,000; NEDD8-conjugating enzyme Ubc12 (Homo sapiens) + NEDD8-activating enzyme E1 regulatory …; in the data active means inhibition above about 36%
Tb MetRS inh: T. brucei MetRS inhibitors, primary screen, biochemical, luminescence; purified T. brucei MetRS, ATP depletion, Kinase-Glo luminescence; inhibition, % at 11.9 µM; hit rate 0.4% among 360,000; AID 624268, 2012;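 active means inhibition above a per-plate cutoff of the control wells' mean inhibition plus 3 SD, cut at about 5.5% in these data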
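assay system = parasite MetRS enzyme | timing = 15 min preincubation, 2 h reaction, all 25 °C | evaluation = percent inhibition relative to median high and low control wells | medium = HEPES buffer containing pyrophosphatase, BSA, spermine, DTT | compound = single dose, 11.9 µM final nominal, 0.9% final DMSO | detection = Kinase-Glo luminescence, ATP depletion format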
Rpn11 block: Rpn11 (PSMD14) deubiquitinase inhibitors, primary screen, biochemical, fluorescence polarization, uHTS; hit rate 0.59% among 360,000; 26S proteasome non-ATPase regulatory subunit 14 (Homo sapiens), O00487; AID 588493, 2011; inhibition, % at 20 µM; human 26S proteasome, Ub4-pepOG fluorescence polarization; 20S core pre-blocked with epoxomicin;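 active means inhibition at 20 µM, scaled to each plate's controls, above about 33%, limit read from the data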
PREPL inhibitor: PREPL enzyme inhibitors, primary screen, biochemical, fluorescence polarization. Prolyl endopeptidase-like (Homo sapiens), Q4J6C6. recombinant PREPL, fluorescence polarization activity-based probe. inhibition, % at 5.96 µM. hit rate 0.68% among 320,000; in the data active means inhibition above about 43%
Target sequence (Q4J6C6 whole entry, looked up): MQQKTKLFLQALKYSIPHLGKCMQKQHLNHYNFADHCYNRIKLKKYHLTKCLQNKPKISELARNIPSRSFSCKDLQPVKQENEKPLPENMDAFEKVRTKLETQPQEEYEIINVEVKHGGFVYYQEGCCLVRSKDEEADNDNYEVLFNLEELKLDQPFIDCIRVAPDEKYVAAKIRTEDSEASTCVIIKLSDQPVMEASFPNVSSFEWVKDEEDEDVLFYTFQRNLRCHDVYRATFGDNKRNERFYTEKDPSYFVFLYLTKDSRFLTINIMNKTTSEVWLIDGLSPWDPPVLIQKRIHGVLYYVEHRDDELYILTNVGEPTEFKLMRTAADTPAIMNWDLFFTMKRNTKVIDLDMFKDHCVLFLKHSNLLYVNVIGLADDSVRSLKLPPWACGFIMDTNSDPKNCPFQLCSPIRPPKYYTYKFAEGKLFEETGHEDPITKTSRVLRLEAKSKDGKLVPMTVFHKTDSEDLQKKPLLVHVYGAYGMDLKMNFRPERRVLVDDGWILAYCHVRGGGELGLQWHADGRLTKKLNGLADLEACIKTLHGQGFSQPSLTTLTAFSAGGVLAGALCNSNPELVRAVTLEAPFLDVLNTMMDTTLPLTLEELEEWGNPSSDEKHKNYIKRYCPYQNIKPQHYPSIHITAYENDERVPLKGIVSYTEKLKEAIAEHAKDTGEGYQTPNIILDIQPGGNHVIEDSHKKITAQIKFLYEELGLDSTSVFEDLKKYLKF
CSN deneddyl inh: inhibitors of CSN-mediated cullin deneddylation, primary screen, biochemical, fluorescence polarization, uHTS | AID 651999, 2013 | hit rate 0.38% among 360,000 | Purified CSN, SCF-Nedd8-OG deneddylation | inhibition, % at 12.5 µM | COP9 signalosome complex subunit 5 (Homo sapiens), Q92905;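 active means pattern-corrected inhibition above about 35%, with an unprinted fluorescence ratio check between 0.5 and 1.5, limit read from the data, passing the limit was not always enough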
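Schedule: reaction 90 min, room temperature / Assay system: HEK293T-derived human Csn5 enzyme / Input: Csn5 at 0.24 nM final / Measure: inhibition of Csn5 cleavage, % / Control set: substrate-only high control, full reaction low control / Technique: fluorescence polarization of the substrate / Buffer or medium: Tris/NaCl/DTT buffer, pH 7.5 / Reagent: SCFSkp2-Nedd8OG substrate at 10 nM final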
HNF4A DNA FP: change in binding of human HNF4A to DNA, primary screen, biochemical, fluorescence polarization, FITC-DNA; 1 h; activity change, % at 10 µM; hit rate 0.3% among 360,000; AID 1224865, 2016; in the data active means activity change above about 30%, passing the limit was not always enough
Of the large screens only hits and unclear results are named; the others gave an inactive call.

O=C(O)CSC(=S)N1CC2CC(C1)c1cccc(=O)n1C2 (configuration not stated)	none
O=C1CC(=O)N(Cc2ccccc2)C(=O)N1Cc1ccccc1	CSN deneddyl inh 36, HNF4A DNA FP 52 (not shown: Rpn11 block, PREPL inhibitor)
NC(Cc1cc(O)c(O)cc1O)C(=O)O (configuration not stated)	PREPL inhibitor 67 (no result: Neddylation inh, Tb MetRS inh, Rpn11 block, CSN deneddyl inh, HNF4A DNA FP)
CCCCn1c(N)c(C(=O)OCCOC)c2nc3ccccc3nc21	none (not shown: Neddylation inh)
COCCCn1c(N)c(C(=O)NCCC(C)C)c2nc3ccccc3nc21	CSN deneddyl inh 37 (not shown: Neddylation inh)
CC(C)C[C@H]1C(=O)N2CCCC2[C@]2(O)O[C@](NC(=O)[C@@H]3C=C4c5cccc6[nH]cc(c56)CC4N(C)C3)(C(C)C)C(=O)N12 (some centres not stated)	none
O=C(O)c1cc[c]([Hg][Cl])cc1	none
Cc1ccc(-n2c(O)c(/C=C/C=Nc3ccccc3)c(=O)[nH]c2=O)cc1	HNF4A DNA FP 71
O=C(N/N=C/c1c(O)n(Cc2ccc(F)cc2)c(=O)[nH]c1=O)c1ccccc1O	none
Nc1ccc(C2(c3ccc(N)cc3)CCCCC2)cc1	none
NCCc1cc(O)c(O)cc1O	none (no result: PREPL inhibitor)
CC(C)OC(=O)c1c(N)n(CC2CCCO2)c2nc3ccccc3nc12 (configuration not stated)	none (not shown: Neddylation inh)
O=C1NC(=O)N(c2ccccc2)C(=O)/C1=C/c1ccoc1	CSN deneddyl inh 44
O=C1CC(=O)N(Cc2ccccc2)C(=O)N1	none (no result: PREPL inhibitor)
O=S(=O)(c1cc(Cl)cc(Cl)c1)N1Cc2cc(-c3ccccc3)ccc2-n2nncc2C1	none (no result: PREPL inhibitor)
O=C1NC(=S)N(c2ccc(Br)cc2)C(=O)/C1=C/N1CCN(C(=O)c2ccco2)CC1	CSN deneddyl inh 57, HNF4A DNA FP 49 (not shown: Rpn11 block)
COc1cccc(-n2c(/C=C/c3ccc(O)c(O)c3)nc3ccccc3c2=O)c1	HNF4A DNA FP 57 (not shown: Rpn11 block)
CC(C)[C@H]1C(=O)N2CCC[C@H]2[C@]2(O)O[C@](NC(=O)[C@@H]3C=C4c5cccc6[nH]cc(c56)C[C@H]4N(C)C3)(C(C)C)C(=O)N12	PREPL inhibitor 46
C=CCN1C(=O)/C(=C/c2ccc(N3CCOCC3)o2)C(=O)NC1=S	CSN deneddyl inh 103, HNF4A DNA FP 80 (not shown: Rpn11 block)
O=C1NC(=S)N(c2ccc(F)cc2)C(=O)/C1=C/c1ccccc1O	none
CC1c2ccccc2-n2nncc2CN1CC1CCCCC1 (configuration not stated)	none (no result: PREPL inhibitor)
O=C1NC(=O)N(c2ccccc2F)C(=O)/C1=C/c1ccc(Sc2nc3ccccc3[nH]2)o1	Rpn11 block 83
COc1ccc(N2C(=O)NC(=O)/C(=C\c3cn(C)c4ccccc34)C2=O)cc1	HNF4A DNA FP 108 (not shown: Rpn11 block)
CCCCCCn1c(O)c(C=NCCCn2ccnc2)c(=O)[nH]c1=O	CSN deneddyl inh 53, HNF4A DNA FP 67 (not shown: Rpn11 block)
COc1cc2c(cc1O)C[C@H]1NCCc3cc4c(c-2c31)OCO4	Neddylation inh 24
c1ccc(CN2COC3CCCCCC32)cc1 (configuration not stated)	none (no result: PREPL inhibitor)
CCn1nc(-c2cccs2)nc2c(=O)n(C)c(=O)nc1-2	Tb MetRS inh 22, CSN deneddyl inh 63, HNF4A DNA FP 100 (no result: PREPL inhibitor)
CCCNC(=O)c1c(N)n(CC2CCCO2)c2nc3ccccc3nc12 (configuration not stated)	CSN deneddyl inh 40 (not shown: Neddylation inh)
O=C(N/N=C/c1c(O)n(Cc2ccccc2)c(=O)[nH]c1=O)c1ccccc1O	Neddylation inh 41
OC(CN1CCC(c2c[nH]c3ccccc23)CC1)C(F)(F)F (configuration not stated)	none
Cc1ccc(S(=O)(=O)N2Cc3cc(-c4ccccc4)ccc3-n3nncc3C2)cc1	HNF4A DNA FP 48 (no result: PREPL inhibitor)
COc1cc(/C=C2/C(=O)NC(=O)N(c3ccccc3)C2=O)ccc1O	none
